The test system of test [1] is Candida albicans. Put plainly: In vitro concentration causing 90% inhibition of Candida albicans with percentage of resistant strains %R = 25 (MIC > 64 ug/mL) at a range of 0.062-0.25 ug/mL. Format: functional.
Test [2] has as its system Candida albicans. Put plainly: In vitro concentration causing 50% inhibition of Candida albicans with percentage of resistant strains %R = 25 (MIC > 64 ug/mL) at a range of 0.062-0.25 ug/mL. Format: functional.
Test [3] has as its system Candida albicans. Put plainly: In vitro minimal inhibitory concentration against Candida albicans with percentage of resistant strains %R = 25 (MIC > 64 ug/mL) at a range of 0.062-0.25 ug/mL. Format: functional.
Test [4] relates to Candida albicans. Put plainly: In vitro minimal inhibitory concentration against Candida albicans with percentage of resistant strains %R = 10 (MIC > 64 ug/mL) at a range of 0.5-8 ug/mL. Format: functional.
The test system of test [5] is Candida albicans. Put plainly: In vitro concentration causing 90% inhibition of Candida albicans with percentage of resistant strains %R = 10 (MIC > 64 ug/mL) at a range of 0.5-8 ug/mL. Format: functional.
Test [6] has as its system Candida albicans. Put plainly: In vitro concentration causing 50% inhibition of Candida albicans with percentage of resistant strains %R = 10 (MIC > 64 ug/mL) at a range of 0.5-8 ug/mL. Format: functional.
Test [7] concerns Candida albicans. Put plainly: Ratio of the in vitro minimal inhibitory concentrations to that of bifonazole against Candida albicans (MIC(compound)/MIC(bifonazole)). Format: functional.
Test [8] deals with Candida albicans. Put plainly: Ratio of the in vitro minimal inhibitory to that of bifonazole against Candida albicans (MIC(compound)/MIC(bifonazole)). Format: functional. The method in brief:
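Broth microdilution per NCCLS M27-A2 against 12 Candida albicans strains (AIDS oropharyngeal, HIV vulvovaginitis isolates, ATCC 24433 and 20891, lab strains 3153 and CA2). Inoculum ~10^4 cells/mL in RPMI 1640, pH 7.0; DMSO stocks 6.4 mg/mL, twofold dilutions 0.016–64 μg/mL; read at 24 h, 28 °C, no visible growth. Mean MIC over strains converted to μmol/mL, divided by bifonazole MIC.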

Test [9] has as its system Candida albicans. Put plainly: In vitro concentration causing 90% inhibition of Candida albicans with percentage of resistant strains %R = 45.45 (MIC > 64 ug/mL) at a range of 0.125-0.5 ug/mL. Format: functional.
Test [10] has as its system Candida albicans. Put plainly: In vitro minimal inhibitory concentration against Candida albicans with percentage of resistant strains %R = 45.45 (MIC > 64 ug/mL) at a range of 0.125-0.5 ug/mL. Format: functional.
Test [11] relates to Candida albicans. Put plainly: In vitro concentration causing 50% inhibition of Candida albicans with percentage of resistant strains %R = 45.45 (MIC > 64 ug/mL) at a range of 0.125-0.5 ug/mL. Format: functional.
Test [12] concerns Candida albicans. Put plainly: In vitro concentration causing 90% inhibition of Candida albicans with percentage of resistant strains %R = 33.33 (MIC > 64 ug/mL) at a range of 0.062-2 ug/mL. Format: functional.
Test [13] concerns Candida albicans. Put plainly: In vitro concentration causing 50% inhibition of Candida albicans with percentage of resistant strains %R = 33.33 (MIC > 64 ug/mL) at a range of 0.062-2 ug/mL. Format: functional.
Test [14] relates to Candida albicans. Put plainly: microbe, parasite or virus in culture.

Values after ≈ are worked out from the molar mass of the structure shown.

Turning to `CCC(C)n1ncn(-c2ccc(N3CCN(c4ccc(OC[C@H]5CO[C@](Cn6cncn6)(c6ccc(Cl)cc6Cl)O5)cc4)CC3)cc2)c1=O` (stereo not given in full) [ITRACONAZOLE], the MIC90 in the test with Candida albicans [1] turned out to be 0.125 µg/mL (≈ 0.177 µM). The compound further returned an MIC50 in the test on Candida albicans [2] of 0.062 µg/mL (≈ 0.0879 µM). The MIC against Candida albicans [3] turned out to be 0.096 µg/mL (≈ 0.136 µM).
`c1ccc(-c2ccc(C(c3ccccc3)n3ccnc3)cc2)cc1` (stereo not given) [BIFONAZOLE]: the MIC against Candida albicans [4] came out at 3.5 µg/mL (≈ 11.3 µM). The MIC90 against Candida albicans [5] is 8 µg/mL (≈ 25.8 µM). Also, the MIC50 against Candida albicans [6] was 2 µg/mL (≈ 6.44 µM). The Ratio with Candida albicans [7] is on record as 1.
For the compound `OC(Cn1cncn1)(Cn1cncn1)c1ccc(F)cc1F` [FLUCONAZOLE], the Ratio with Candida albicans [8] worked out at 0.069. For the same compound, the MIC90 against Candida albicans [9] is 0.5 µg/mL (≈ 1.63 µM). In the test with Candida albicans [10], this compound came in with an MIC of 0.24 µg/mL (≈ 0.784 µM). This compound also gave an MIC50 in the test on Candida albicans [11] of 0.25 µg/mL (≈ 0.816 µM).
With `Clc1ccc(COC(Cn2ccnc2)c2ccc(Cl)cc2Cl)c(Cl)c1` (stereo not given) [MICONAZOLE], the Ratio with Candida albicans [8] stood at 0.14. The same compound registered an MIC90 against Candida albicans [12] of 1 µg/mL (≈ 2.4 µM). Besides, the MIC50 with Candida albicans [13] is 0.062 µg/mL (≈ 0.149 µM). The compound further had an MIC in the test on Candida albicans [14] of 0.65 µg/mL (≈ 1.56 µM).
